Measurements from ChEMBL document CHEMBL2346551, “A new series of N2-substituted-5-(p-toluenesulfonylamino)phthalimide analogues as α-glucosidase inhibitors” (Bioorg Med Chem Lett, 2013).
pIC50: −log10 of the molar value.

Legend:
[1] = Inhibition of rat alpha-amylase using amylose as substrate by colorimetric analysis
[2] = biological target: Lactase/phlorizin hydrolase (Rattus norvegicus, UniProt Q02401); assay: Inhibition of rat intestinal lactase using lactose as substrate by colorimetric analysis
[3] = Inhibition of Saccharomyces cerevisiae alpha-glucosidase using 4-nitrophenyl alpha D-glucopyranoside as substrate assessed as release of 4-nitrophenol incubated for 5 mins prior to substrate addition measured after 10 mins
Procedure, shortened: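 Yeast α-glucosidase assayed at 37 °C with 4-nitrophenyl α-D-glucopyranoside as substrate in 10 mM sodium phosphate buffer, pH 7.28. […] Absorbance rise at 400 nm compared with a DMSO control; IC50 read graphically from percent activity versus log concentration.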

[4] = biological target: Maltase-glucoamylase, intestinal (Rattus norvegicus); assay: Inhibition of rat intestinal maltase using maltose as substrate by colorimetric analysis

Lactase/phlorizin hydrolase, sequence (Q02401 868-1928 limits assumed): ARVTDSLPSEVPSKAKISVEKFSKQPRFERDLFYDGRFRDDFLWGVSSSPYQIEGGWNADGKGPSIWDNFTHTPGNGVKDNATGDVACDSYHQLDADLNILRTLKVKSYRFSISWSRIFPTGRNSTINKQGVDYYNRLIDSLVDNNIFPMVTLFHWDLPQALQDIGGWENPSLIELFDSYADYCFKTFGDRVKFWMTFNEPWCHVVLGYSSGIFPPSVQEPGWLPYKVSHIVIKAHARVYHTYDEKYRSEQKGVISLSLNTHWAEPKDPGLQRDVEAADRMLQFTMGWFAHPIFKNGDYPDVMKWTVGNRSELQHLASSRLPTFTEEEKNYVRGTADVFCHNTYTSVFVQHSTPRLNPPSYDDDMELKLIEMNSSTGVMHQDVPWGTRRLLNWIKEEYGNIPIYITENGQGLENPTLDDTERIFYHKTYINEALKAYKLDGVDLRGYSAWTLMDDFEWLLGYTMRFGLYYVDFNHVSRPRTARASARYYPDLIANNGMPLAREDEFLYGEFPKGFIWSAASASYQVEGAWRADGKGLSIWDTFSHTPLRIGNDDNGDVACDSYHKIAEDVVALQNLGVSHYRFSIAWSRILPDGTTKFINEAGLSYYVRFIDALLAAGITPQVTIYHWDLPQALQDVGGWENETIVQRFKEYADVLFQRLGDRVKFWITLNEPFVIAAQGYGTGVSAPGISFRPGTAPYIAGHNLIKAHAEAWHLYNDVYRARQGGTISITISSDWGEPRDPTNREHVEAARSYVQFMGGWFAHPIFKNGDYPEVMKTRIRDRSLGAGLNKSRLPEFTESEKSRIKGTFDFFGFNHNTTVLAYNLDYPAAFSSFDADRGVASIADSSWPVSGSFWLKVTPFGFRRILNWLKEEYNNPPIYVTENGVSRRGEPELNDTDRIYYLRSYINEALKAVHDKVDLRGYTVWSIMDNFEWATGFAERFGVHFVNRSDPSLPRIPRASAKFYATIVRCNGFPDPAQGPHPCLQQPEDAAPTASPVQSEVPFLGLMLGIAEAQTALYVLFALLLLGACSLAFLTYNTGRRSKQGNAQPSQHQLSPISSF

SMILES | pIC50 [1] | pIC50 [2] | pIC50 [3] | pIC50 [4]
Cc1ccc(S(=O)(=O)Nc2ccc3c(c2)C(=O)N(Cc2ccc(Cl)c(Cl)c2)C3=O)cc1 | < 3.70 | 4.00 | 4.54 | 3.91
Cc1ccc(S(=O)(=O)Nc2ccc3c(c2)C(=O)N(Cc2ccc(C#N)cc2)C3=O)cc1 | < 3.70 | 3.70 | 4.18 | 
Cc1ccc(S(=O)(=O)Nc2ccc3c(c2)C(=O)N(Cc2ccc(C(N)=O)cc2)C3=O)cc1 | < 3.70 | 4.07 | 4.22 | 
Cc1ccc(S(=O)(=O)Nc2ccc3c(c2)C(=O)N(Cc2ccc(O)c(O)c2)C3=O)cc1 | < 3.70 | 3.78 | 4.14 | 
Cc1ccc(S(=O)(=O)Nc2ccc3c(c2)C(=O)N(N2CCOCC2)C3=O)cc1 | < 3.70 | < 3.70 | 4.28 | 
O=C1c2ccccc2C(=O)N1CCNc1ccccc1 | < 3.70 | < 3.70 | < 3.70 | 3.73
O=C1c2ccc([N+](=O)[O-])cc2C(=O)N1CCNc1ccccc1 | < 3.70 | < 3.70 | 4.16 | 3.95
Nc1ccc2c(c1)C(=O)N(CCNc1ccccc1)C2=O | < 3.70 | < 3.70 | 3.86 | 3.84
C[C@H]1O[C@H](O[C@H]2[C@H](O)[C@@H](O)[C@@H](O[C@H]3[C@H](O)[C@@H](O)C(O)O[C@@H]3CO)O[C@@H]2CO)[C@H](O)[C@@H](O)[C@@H]1N[C@H]1C=C(CO)[C@@H](O)[C@H](O)[C@H]1O (stereo not given in full) [ACARBOSE] | 5.06 | 3.78 | 3.63 | 

Second part, the compound after the results:

pIC50 [1] | pIC50 [2] | pIC50 [3] | pIC50 [4] | SMILES
< 3.70 | < 3.70 | 4.03 | < 3.70 | Cc1ccc(S(=O)(=O)Nc2ccc3c(c2)C(=O)N(CCBr)C3=O)cc1
< 3.70 | < 3.70 | 4.05 |  | Cc1ccc(S(=O)(=O)Nc2ccc3c(c2)C(=O)N(CCCBr)C3=O)cc1
< 3.70 | < 3.70 | 4.16 | < 3.70 | Cc1ccc(S(=O)(=O)Nc2ccc3c(c2)C(=O)N(CCCCBr)C3=O)cc1
< 3.70 | < 3.70 | 4.27 | < 3.70 | Cc1ccc(S(=O)(=O)Nc2ccc3c(c2)C(=O)N(Cc2ccccc2)C3=O)cc1
< 3.70 | 3.76 | 4.37 |  | Cc1ccc(S(=O)(=O)Nc2ccc3c(c2)C(=O)N(Cc2ccc(F)cc2)C3=O)cc1
< 3.70 | 3.74 | 4.39 | 3.71 | Cc1ccc(S(=O)(=O)Nc2ccc3c(c2)C(=O)N(Cc2ccccc2F)C3=O)cc1
< 3.70 | 3.81 | 4.49 | 3.73 | Cc1ccc(S(=O)(=O)Nc2ccc3c(c2)C(=O)N(Cc2ccc(Cl)cc2)C3=O)cc1
< 3.70 | 3.75 | 4.23 | 4.00 | Cc1ccc(S(=O)(=O)Nc2ccc3c(c2)C(=O)N(CCNc2ccccc2)C3=O)cc1
< 3.70 | 4.18 | 4.35 | 4.54 | Cc1ccc(S(=O)(=O)Nc2ccc3c(c2)C(=O)N(CCNc2ccc(O)c(O)c2)C3=O)cc1
< 3.70 | 3.96 | 4.54 | 4.25 | Cc1ccc(S(=O)(=O)Nc2ccc3c(c2)C(=O)N(CCOc2cccc(O)c2)C3=O)cc1
< 3.70 | 4.00 | 4.59 | 4.32 | Cc1ccc(S(=O)(=O)Nc2ccc3c(c2)C(=O)N(CCOc2ccc(O)cc2)C3=O)cc1
< 3.70 | 3.77 | 4.33 |  | Cc1ccc(S(=O)(=O)Nc2ccc3c(c2)C(=O)N(CCOc2ccccc2)C3=O)cc1
< 3.70 | < 3.70 | < 3.70 | < 3.70 | Cc1ccc(S(=O)(=O)Nc2ccc3c(c2)C(=O)N(C)C3=O)cc1
